High-throughput results from PubChem.
Rows were chosen to be rich in hits. Some 2.9% of all compounds tested hit in one or more screens of this group.
Apaf-1 inh – inhibitors of human Apaf-1 apoptosome. reconstituted apoptosome caspase-3 activity, DEVD-Rh110 fluorescence. O14727. inhibition, % at 20 µM. 330,000 tested, 0.71% active; active means inhibition of at least 40% at 20 µM;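 further: plate controls were DMSO wells for no effect and DEVD-CHO caspase inhibitor wells for full effect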
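Material: reconstituted apoptosome with Apaf-1, cytochrome c, caspase-9, procaspase-3, dATP / Buffer or medium: pH 7.5 Hepes buffer with CHAPS, BSA, DTT / Also added: cytochrome c with DEVD-Rh110 / Schedule: compound with Apaf-1, dATP, procaspase-3 30 min, then 50 min reaction, room temperature / Technique: rhodamine 110 fluorescence at Ex 480/Em 540 nm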
MEKK2wt PB1 HTS – raises or lowers MEK5 binding to wildtype human MEKK2 PB1 domain | AID 1531 | 290,000 tested, 1.1% active | bead flow cytometry, Alexa488-MEK5 binding to MEKK2 WT; actives lie on both sides | binding response (% of control), % at 10 µM | Q9Y2U5; in the data active means binding response below about 67% or above about 130%; inconclusive means no clear call, values can overlap the other calls; inactive means in between
MEKK3 PB1 HTS – modulators (inhibitors or enhancers) of MEK5 binding to human MEKK3 PB1 domain. Q99759. bead-based flow cytometry, Alexa488-MEK5 binding to MEKK3; actives lie on both sides; 0 = blocked by unlabeled MEK5, 100 = vehicle. binding response (% of control), % at 10 µM. 290,000 tested, 1.4% active;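 active means binding response more than 3 SD above or below the average of its plate-row segment, actives on both sides; inconclusive means wells at one plate position flagged as instrument error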;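 further: Alexa488 bead fluorescence after subtracting the streptavidin-only scavenger bead signal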
Target sequence (Q99759 whole entry, looked up, the tested form may be a part): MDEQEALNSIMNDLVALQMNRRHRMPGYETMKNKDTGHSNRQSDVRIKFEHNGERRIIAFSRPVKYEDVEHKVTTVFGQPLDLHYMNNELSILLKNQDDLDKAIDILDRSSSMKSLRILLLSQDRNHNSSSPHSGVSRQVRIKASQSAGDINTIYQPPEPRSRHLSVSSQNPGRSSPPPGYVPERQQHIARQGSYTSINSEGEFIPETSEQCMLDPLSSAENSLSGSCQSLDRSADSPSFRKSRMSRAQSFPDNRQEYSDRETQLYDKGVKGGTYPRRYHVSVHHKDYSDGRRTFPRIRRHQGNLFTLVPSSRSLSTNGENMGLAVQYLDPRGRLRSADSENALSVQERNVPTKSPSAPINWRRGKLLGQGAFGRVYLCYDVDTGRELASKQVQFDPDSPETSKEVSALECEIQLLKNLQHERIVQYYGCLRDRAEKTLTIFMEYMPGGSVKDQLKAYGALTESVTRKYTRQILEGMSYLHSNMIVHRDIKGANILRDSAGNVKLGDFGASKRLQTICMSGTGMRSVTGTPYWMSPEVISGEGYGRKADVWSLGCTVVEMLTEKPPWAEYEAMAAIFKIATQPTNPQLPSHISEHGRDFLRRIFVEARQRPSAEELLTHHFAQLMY
UBC13 inh – human UBC13 polyubiquitination inhibition | P61088 | UBC13 polyubiquitin chain formation, TR-FRET | inhibition, % at 20 µM | 330,000 tested, 0.47% active | AID 485273; in the data active means inhibition above about 45%, passing the limit was not always enough; inconclusive means no clear call, values can overlap the other calls
MEKK2 mut-MEK5 – signal of MEK5 binding to mutant human MEKK2 PB1 domain; percent response, % at 10 µM; 290,000 tested, 0.35% active; bead flow cytometry, Alexa488-MEK5 binding to MEKK2 mutant; in the data active means percent response above about 24%, passing the limit was not always enough
MEKK2wt confirm – raises or lowers MEK5 binding to wildtype human MEKK2, retest. shares compounds with MEKK3 PB1 HTS. bead flow cytometry, Alexa488-MEK5 binding to MEKK2 WT; actives lie on both sides. binding response (% of control), % at 10 µM. 5,900 tested, 2.4% active; in the data active means binding response below about 16% or above about 210%; inactive means in between
MEKK2mut confirm – signal of MEK5 binding to mutant human MEKK2, retest. shares compounds with MEKK3 PB1 HTS. bead flow cytometry, Alexa488-MEK5 binding to MEKK2 mutant. percent response, % at 10 µM. 5,900 tested, 2% active. AID 1893; in the data active means percent response mostly above about 71%, no sharp cut-off; inactive means mostly below about 38%;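 further: higher means compound restores mutant binding toward wildtype level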
MEKK3-MEK5 inh – MEKK3-MEK5 PB1 inhibition, single concentration confirmation; shares compounds with MEKK3 PB1 HTS; bead flow cytometry, Alexa488-MEK5 binding to MEKK3; hits give low values; 5,900 tested, 1.8% active; binding response (% of control), % at 10 µM;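 active means binding response below 72% of control, or above a set upper limit, though filed actives all read lower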;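 further: 100% = DMSO only wells and 0% = binding blocked by excess unlabeled MEK5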
* = called active by the depositor; ? = inconclusive; . = not tested or not shown; [ ] = dose if it differs, or a comment.

SMILES	Apaf-1 inh	MEKK2wt PB1 HTS	MEKK3 PB1 HTS	UBC13 inh	MEKK2 mut-MEK5	MEKK2wt confirm	MEKK2mut confirm	MEKK3-MEK5 inh
Cc1ccc(S(=O)(=O)N2CCN(C(=O)Cc3c(F)cccc3Cl)CC2)cc1	8.0	.	.	-3.5	.	.	.	.
Cc1cc(NCc2ccccc2)c2ccccc2n1	-1.6	149.0*	111.0	-0.2	8.0	116.0	9.0	103.0
N#Cc1ccc(S(=O)(=O)N2CCC(C(=O)N3CCN(Cc4ccc5c(c4)OCO5)CC3)CC2)cc1	14.4	.	.	9.5	.	.	.	.
COc1ccc(CC(=O)O/N=C(\N)c2ccccc2)cc1OC	2.6	100.0	99.0	6.3	-4.0	.	.	.
CCOc1cc2[nH]c(=S)n(Cc3ccc(C(=O)NCCN(CC)CC)cc3)c(=O)c2cc1OCC	14.8	126.0	107.0	24.7	29.0*	113.0	4.0	103.0
O=C(CN1CCN(C(=O)c2cccs2)CC1)NC1CCCCC1	6.9	88.0	81.0*[inhibitor]	0.0	-11.0	96.0	-10.0	96.0
CCc1ccc(-c2nc(CS(=O)CC(=O)NCCCN3CCC(C)CC3)c(C)o2)cc1 (stereo not given)	-2.2	109.0	103.0	10.6	4.0	.	.	.
Cc1nn(CC(=O)NCC(C)c2ccccc2)c(=O)c2cccn12 (stereo not given)	5.8	100.0	101.0	2.3	3.0	.	.	.
Cc1ccc(NC(=O)Cn2c(=O)oc3ccccc32)c(C)c1	-1.1	102.0	102.0	-6.0	0.0	.	.	.
COc1ccc(OC)c(C2C3=C(CCCC3=O)Nc3nnnn32)c1 (stereo not given)	4.1	107.0	133.0*	8.3	0.0	99.0	-3.0	98.0
O=C(C1=C(O)C(=O)N(Cc2ccco2)C1c1cccc(O)c1)c1ccco1 (stereo not given)	4.5	103.0	105.0	-0.3	4.0	.	.	.
OCCC1CN(CCCn2cccn2)CCN1C1CCCCC1 (stereo not given)	.	90.0	99.0	.	-7.0	.	.	.
CCS(=O)(=O)c1nc(S(=O)(=O)c2ccc(Cl)cc2)c(N2CCc3ccccc3C2)s1	-406.2	102.0	135.0*	-9.3	0.0	100.0	3.0	103.0
CC(=O)N/N=C/c1ccc(OCCOc2ccc(Br)cc2)cc1	3.3	110.0	109.0	-0.1	4.0	.	.	.
CNc1nc(C23CC4CC(CC(C4)C2)C3)cs1	12.7	111.0	103.0	8.7	12.0	.	.	.
Cc1ccc(S(=O)(=O)NCCCCCC(=O)N(C)C)cc1	5.7	77.0	71.0*[inhibitor]	-3.5	-11.0	105.0	6.0	106.0
Cc1ccc2nc(N=C(N)N)nc(C)c2c1	-10.1	93.0	82.0	-9.1	-7.0	.	.	.
N/C(=N\OS(=O)(=O)c1ccc2ccccc2c1)c1cccnc1	-13.3	104.0	83.0	-1.5	1.0	.	.	.
Cc1cc(NCc2ccccc2)nc2ccccc12	8.2	106.0	99.0	12.8	3.0	.	.	.
CNC(=O)c1cc2ccccc2o1	9.6	119.0	124.0*	-4.9	7.0	91.0	-6.0	90.0
CC(C)OC(=O)C(NC(=O)c1ccccc1)=C1CCCCC1	-2.1	113.0	122.0*	2.6	6.0	96.0	0.0	102.0
O=C(Nc1ccc(CN2CCCCC2)cc1)Nc1ccc(Br)cc1Cl	16.3	165.0*	113.0	23.6	11.0	144.0	20.0	104.0
COc1cccc(NC(=O)N2CCCC2C(=O)NCc2ccccc2)c1 (stereo not given)	-1.1	55.0*[inhibitor]	63.0*[inhibitor]	-6.1	-16.0	93.0	-5.0	97.0
CCOC(=O)c1c(SC)[nH]c2c(Cl)cccc2c1=O	-10.5	92.0	91.0	?	-10.0	.	.	.
CC(=O)Nc1c(C(=O)N2CCCCCC2)cnn1-c1ccccc1	-4.8	86.0	81.0*[inhibitor]	0.7	-11.0	105.0	-5.0	102.0
SMILES	Apaf-1 inh	MEKK2wt PB1 HTS	MEKK3 PB1 HTS	UBC13 inh	MEKK2 mut-MEK5	MEKK2wt confirm	MEKK2mut confirm	MEKK3-MEK5 inh
CCOC(=O)c1c(-c2ncc(C(F)(F)F)cc2Cl)noc1C	-1.7	100.0	96.0	5.1	-5.0	.	.	.
Cn1nc(C(F)(F)F)cc1C(=O)Nc1ccc(Cl)cc1	-12.7	96.0	94.0	7.8	3.0	.	.	.
CCNC(=S)NCc1ccc(F)cc1	5.5	109.0	134.0*	-0.6	-1.0	102.0	-2.0	98.0
C[C@@H](NC(=O)c1nc[nH]c1C(=O)NCC(=O)OCc1ccccc1)c1ccccc1	9.6	103.0	102.0	15.2	-1.0	.	.	.
CCN1CCN(Cc2ccc(NC(=O)c3ccc(C)c(NC(=O)c4ccc5n[nH]nc5c4)c3)cc2C(F)(F)F)CC1	1.5	88.0	115.0	-9.2	11.0	.	.	.
COc1ccc(/C=C(/NC(=O)c2ccco2)C(=O)N2CCCC2=O)cc1	7.3	59.0*[inhibitor]	64.0*[inhibitor]	-9.3	-26.0	97.0	-12.0	94.0
COc1cc2c(C(=O)NCCCOC(C)C)cn(CC(C)C)c(=O)c2cc1OC	-7.2	87.0	81.0*[inhibitor]	3.7	-3.0	99.0	2.0	103.0
CCOC(=O)C(NC(=O)Nc1ccc(F)cc1F)(Oc1ccc(F)cc1)C(F)(F)F (stereo not given)	9.7	104.0	128.0*	-0.8	3.0	105.0	8.0	106.0
CCOCCCNCC(O)c1ccccc1 (stereo not given)	-7.2	116.0	162.0*	8.7	2.0	94.0	-10.0	96.0
CN1CCN(S(=O)(=O)c2ccc(NC(=O)c3ccc(Br)o3)cc2)CC1	-12.6	51.0	41.0*[inhibitor]	1.0	-9.0	111.0	10.0	110.0
Cc1c(C(=O)N(Cc2ccccc2)Cc2cccs2)cnn1-c1ccc(Cl)cc1	12.1	129.0	132.0*	3.1	27.0	95.0	-8.0	101.0
COc1ccccc1N(C)S(=O)(=O)c1ccc(C(=O)OCC(=O)Nc2ccccc2F)cc1	2.7	45.0*[inhibitor]	46.0*[inhibitor]	-2.9	-16.0	94.0	0.0	99.0
COc1cc2c3nc4n(c(=O)c3n(CC(=O)NCC3CCCO3)c2cc1OC)CCS4 (stereo not given)	6.2	102.0	102.0	6.0	-2.0	.	.	.
CCOc1ccc(NC(=O)CN(C)C(=O)CCCOc2ccc(Cl)c(C)c2)cc1OCC	22.0	103.0	102.0	-7.6	3.0	.	.	.
Cc1cc(C)cc(NS(=O)(=O)c2ccc(NC(=S)Nc3ccccc3)cc2)c1	4.2	130.0	102.0	10.4	1.0	.	.	.
CCN(CC)S(=O)(=O)c1cc(C(=O)OCC(=O)NC(=O)c2cccn2C)ccc1C	2.5	99.0	99.0	-2.3	1.0	.	.	.
CCS(=O)(=O)N1CCC(C(=O)NCCC2=CCCCC2)CC1	-22.6	79.0	73.0*[inhibitor]	-2.9	-6.0	96.0	-3.0	100.0
CCOc1ccc(/C=C/c2nc(C#N)c(NCCCOC)o2)cc1	-1.1	107.0	99.0	1.9	3.0	.	.	.
